Test results published in ChEMBL document CHEMBL1124344, “5-Piperazinylalkyl-2(3H)-oxazolones with neuroleptic activity” (J Med Chem, 1989).
pIC50: −log10 of the molar value.

Columns and labels:
Canis familiaris = assay: Antagonistic activity against apomorphine-induced emesis, after 1 hr of peroral administration in dogs; assay type: functional; settings: Canis lupus familiaris, po
Summary of the method: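 Male and female dogs pretreated orally, then challenged with apomorphine 0.3 mg/kg sc. Complete protection from vomiting for 30 min after apomorphine is the criterion. ED50 is the dose protecting 50% of dogs, per Janssen's method.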

Dopamine receptor = assay: Binding affinity against rat striatal membranes using [3H]spiroperidol as the radioligand, after 15 min of incubation in vitro at 37 degree C; parameters: species or system Striatum, Membrane
Summary of the method: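 Crude rat striatal membranes were stored at –80 °C, then thawed and washed. They were incubated 15 min at 37 °C with drug (10⁻¹⁰ to 10⁻⁴ M), [3H]spiroperidol 0.5 nM, 1 μM pargyline and 0.1% ascorbic acid, then filtered, washed and counted. Nonspecific binding was defined with 1 μM haloperidol. IC50 was read from the displacement curve.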

Mus musculus [1] = assay: Inhibition against apomorphine-induced turning, after 5 hour of peroral administration in mouse; assay type: functional; settings: po
Summary of the method: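 Mice were lesioned unilaterally with intranigrostriatal 6-hydroxydopamine (20 µg). At 7 days, strong contraversive turners 15 min after apomorphine 2 mg/kg ip were selected. A week later they were dosed orally and rechallenged. Fewer than six full rotations in 2 min counted as protection. ED50 is the dose protecting 50%.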

Mus musculus [2] = assay: Anticonvulsant activity against tryptamine-induced convulsions, after 5 hour of peroral administration in mouse at a dose of 40 mg/kg; assay type: functional; settings: route oral
Summary of the method: (§1)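 Compounds were dosed as bases suspended in arabic gum at 10 mL/kg orally, after an overnight fast, with vehicle controls. Protection meant no bilateral forepaw clonic seizures or head twitches (tryptamine), or no tonic hind-limb extension (the other two). ED50 is the dose protecting 50%, by probit analysis.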

Mus musculus [3] = assay: Inhibitory activity against tremorine-induced salivation, after 5 hour of peroral administration in mouse at a dose of 60 mg/kg; assay type: functional; settings: route oral
Summary of the method: (§2)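 Male mice fasted overnight, dosed orally with arabic gum suspension (10 mL/kg) 1 or 5 h before test, vehicle controls included. Tremorine 20 mg/kg ip given 1 h after compounds; central (tremor) and peripheral (salivation) parasympathetic signs recorded. ED50 = dose protecting 50% of animals, by probit analysis.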

Mus musculus [4] = assay: Inhibitory activity against tremorine-induced tremors, after 1 hour of peroral administration in mouse at a dose of 60 mg/kg; assay type: functional; settings: route oral; summary of the method: as §2
Mus musculus [5] = assay: Inhibitory activity against tremorine-induced salivation, after 1 hour of peroral administration in mouse at a dose of 60 mg/kg; assay type: functional; settings: route oral; summary of the method: as §2
Mus musculus [6] = assay: Inhibitory activity against tremorine-induced tremors, after 5 hour of peroral administration in mouse at a dose of 60 mg/kg; assay type: functional; settings: route oral; summary of the method: as §2
Rattus norvegicus [7] = species: Rattus norvegicus; assay: Body weight gain, after 2 hour period of conditioned feeding in rats; assay type: functional
Summary of the method: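 Female rats (250–280 g) were kept singly on a 22-h food deprivation schedule, with pellets 10–12 a.m. and water always available. After 30–40 days of training they were dosed 1 h before the 2-h feeding and weighed before and after it. Weight gain was expressed as a percentage of the two preceding control days. ED50 is the dose giving 50% reduction.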

Mus musculus [8] = assay: Activity of inclined screen in mouse, after 5 hour of peroral administration in mouse; assay type: functional; settings: po
Summary of the method: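 Male mice dosed orally (arabic gum suspension, 10 mL/kg, fasted overnight) 1 or 5 h before testing. Placed for 1 h on a wire screen bent at 60° to the horizontal. Ataxic or miorelaxed mice slide off. ED50 is the dose at which 50% of mice fall, by probit analysis. Ten animals per dose, with vehicle controls.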

Mus musculus [9] = assay: Anticonvulsant activity against electroshock-induced convulsions, after 1 hour of peroral administration in mouse; assay type: functional; settings: po
Summary of the method: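 Male mice given oral drug in arabic gum suspension (10 mL/kg) after overnight fast, then challenged by maximal electroshock. Protection means absence of tonic hind-limb extension. ED50 is the dose protecting 50% of mice, by probit analysis.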

Mus musculus [10] = assay: Anticonvulsant activity against electroshock-induced convulsions, after 5 hours of peroral administration in mouse; assay type: functional; settings: po; summary of the method: as §1
Mus musculus [11] = assay: Inhibition of spontaneous locomotor activity, after 5 hour of peroral administration in mouse; assay type: functional; settings: po
Summary of the method: (§3)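 Mice in groups of five were dosed orally with gum arabic suspensions at 10 mL/kg after an overnight fast, with a vehicle control group. Locomotion was counted for 10 min in a photocell activity cage, in at least two groups per dose. ED50, by probit analysis, is the dose giving 50% inhibition against controls.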

Mus musculus [12] = assay: Lethal dose in mice by administered the compound intraperitoneally; assay type: functional; settings: ip
Summary of the method: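 Acute toxicity tested in mice by the intraperitoneal route. LD50 is the dose killing 50% of treated mice, computed by Finney probit analysis; values are approximate.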

Mus musculus [13] = assay: Inhibitory activity against tremorine-induced salivation, after 1 hour of peroral administration in mouse; assay type: functional; settings: po; summary of the method: as §2
Mus musculus [14] = assay: Inhibitory activity against tremorine-induced salivation, after 5 hour of peroral administration in mouse; settings: po
Mus musculus [15] = assay: Effect on skeletal muscle tone, after 1 hour of peroral administration in mouse; assay type: functional; settings: Muscle tissue, po
Summary of the method: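 Male mice suspended by forepaws from a 1.8-mm wire stretched 15 cm above a plane. Trained normal mice touch the wire with a hind paw within 2 s (traction) and hang at least 1 min (suspension). Oral dosing 1 or 5 h before. ED50 is the dose making 50% of mice fall without traction and suspension.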

Mus musculus [16] = assay: Effect on skeletal muscle tone, after 5 hour of peroral administration in mouse; assay type: functional; settings: Muscle tissue, po
Summary of the method: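 Male mice were placed for 1 h on a 60° inclined wire screen just after dosing and 4 h later. In a second test, trained mice hung by the forepaws from a horizontal 1.8 mm wire 15 cm up; normal mice touch it with a hind paw within 2 s and stay ≥1 min. ED50 is the dose making 50% fall. Dosing was oral in gum arabic suspension at 10 mL/kg after an overnight fast.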

Rattus norvegicus [17] = species: Rattus norvegicus; assay: Binding affinity against rat striatal membranes using [3H]spiroperidol as the radioligand after 15 min of incubation at 37 °C
Rattus norvegicus [18] = assay: Activity to evoke catalepsy in rats, by administering perorally; assay type: functional; settings: po
Summary of the method: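 Rats fasted overnight and given oral doses in arabic gum suspension (10 mL/kg), 1 h before screening or 1 and 5 h before profile testing. Forelegs placed on a horizontal bar 7 cm high, three times at 5-min intervals. Immobility of at least 15 s counts as catalepsy. ED50 is the dose giving catalepsy in 50% of rats, by probit analysis. Parenthetical entries give the maximal dose and percent activity.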

Rattus norvegicus [19] = assay: Inhibitory activity against norepinephrine-induced lethality, after 1 hour of peroral administration in rat; assay type: functional; settings: po
Summary of the method: (§4)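 Rats (80–90 g) dosed orally (arabic gum, 10 mL/kg) 1 or 5 h before norepinephrine 0.5 mg/kg iv, which kills unprotected rats within 30 min. ED50 is the dose protecting 50% of rats from lethality, by probit analysis.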

Rattus norvegicus [20] = assay: Inhibitory activity against norepinephrine-induced lethality, after 5 hour of peroral administration in rat; assay type: functional; settings: po; summary of the method: as §4
Rattus norvegicus [21] = assay: Antagonistic activity against apomorphine-induced stereotypy in rats, by administering perorally; assay type: functional; settings: po
Summary of the method: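 Male rats fasted overnight and given oral doses in arabic gum suspension (10 mL/kg) 1 h, or 1 and 5 h, before challenge. Apomorphine 3 mg/kg iv, with stereotypy observed 20 min later. ED50 is the dose inhibiting stereotypy in 50% of rats, per Janssen's method. Parenthetical entries give the maximal dose and percent activity.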

Mus musculus [22] = assay: Inhibition of spontaneous motor activity after 1 hour of peroral administration in mouse; assay type: functional; settings: po; summary of the method: as §3

Row | Compound | ED50 (Canis familiaris) [mg/kg] | IC50 (Dopamine receptor) [nM] | ED50 (Mus musculus [1]) [mg/kg] | inhibition in vivo at 60 mg/kg (Mus musculus [3]) [%] | inhibition in vivo at 60 mg/kg (Mus musculus [4]) [%] | inhibition in vivo at 60 mg/kg (Mus musculus [5]) [%] | inhibition in vivo at 60 mg/kg (Mus musculus [6]) [%] | ED50 (Rattus norvegicus [7]) [mg/kg] | ED50 (Mus musculus [8]) [mg/kg] | ED50 (Mus musculus [9]) [mg/kg] | ED50 (Mus musculus [10]) [mg/kg] | ED50 (Mus musculus [12]) [mg/kg] | ED50 (Mus musculus [13]) [mg/kg] | ED50 (Mus musculus [14]) [mg/kg] | ED50 (Mus musculus [15]) [mg/kg] | ED50 (Mus musculus [16]) [mg/kg] | pIC50 (Rattus norvegicus [17]) | ED50 (Rattus norvegicus [18]) [mg/kg] | ED50 (Rattus norvegicus [19]) [mg/kg] | ED50 (Rattus norvegicus [20]) [mg/kg] | other results
1 | O=c1[nH]c(-c2ccc(F)cc2)c(CCN2CCN(c3cc(Cl)cc(Cl)c3)CC2)o1 [LODIPERONE] | 4 | 68 | 1 | 0 | 0 | 0 | 0 | 2.2 |  |  |  |  |  |  |  |  |  |  |  |  | inhibition in vivo at 40 mg/kg (Mus musculus [2]): 0%
2 | CN(C)CCCN1c2ccccc2Sc2ccc(Cl)cc21 [CHLORPROMAZINE] |  |  |  |  |  |  |  | 6 | 7 | 19.2 | 10 | 2.7 | 2.5 | 2 | 2.7 | 7.5 | 6.74 |  |  |  | ED50 (Mus musculus [11]): 4.8 mg/kg
3 | COc1ccccc1N1CCN(CCc2oc(=O)[nH]c2-c2ccc(F)cc2)CC1 [ZOLOPERONE] | 0.7 | 250 | 20 |  |  |  |  | 7.1 |  |  |  |  |  |  |  | 75 |  | 55.6 | 3.2 | 8.2 | ED50 (Rattus norvegicus [21]): 10.4 mg/kg
4 | O=C(CCCN1CCC(O)(c2ccc(Cl)cc2)CC1)c1ccc(F)cc1 [HALOPERIDOL] |  |  |  |  |  |  |  | 0.3 | 6.5 | 1.9 | 0.38 | 0.23 | 4 | 21.6 | 17.1 |  | 8.00 |  |  |  | 
5 | COc1ccccc1N1CCN(CCCC(=O)c2ccc(F)cc2)CC1 [FLUANISONE] |  |  |  | 0 | 0 | 0 | 0 |  |  |  |  |  |  |  |  |  |  | 18 | 1.9 | 5.6 | ED50 (Mus musculus [22]): 7.7 mg/kg; ED50 (Rattus norvegicus [21]): 63.2 mg/kg
